Assay results of several laboratories.
Protocols differ between the studies behind these lines.

SMILES	cell line	read-out	technique	concentration	time	endpoint	result
O=C(Nc1ccc(C(F)(F)F)cc1)Nc1cccc([N+](=O)[O-])c1	LAD2	degranulation				IC50	370 nM
CC(C)(C)c1cnc(CSc2cnc(NC(=O)C3CCN(C(=O)CCCSc4cccc5c4C(=O)N(C4CCC(=O)NC4=O)C5=O)CC3)s2)o1 (stereo not drawn)	HH	cell growth or viability	CCK-8	0.25 µM		viability	86.7%
CC(=O)c1nn(-c2ccccc2Cl)/c(=N/N=C(\C)c2ccc(NC(=O)c3ccccc3)cc2)s1	HepG2	cell growth or viability	MTT	0.156 µM		viability	30.2%
Nc1ncnc2c1c(/C=C/C(=O)N1CCOCC1)nn2CC1CCCC1	OE33	cell growth or viability	resazurin		5 days	EC50	> 30 µM
O=C(Nc1ccc([N+](=O)[O-])cc1)Nc1cccc(C(F)(F)F)c1	LAD2	degranulation				IC50	750 nM
CC(=NNC(=O)c1cccnc1)c1ccc(Nc2nnc(-c3ccc(Cl)cc3)c3ccccc23)cc1	HepG2	cell growth or viability	MTT	0.312 µM		cell death	6.41%
CC(C)(C)c1cnc(CSc2cnc(NC(=O)C3CCN(CCCCSc4cccc5c4C(=O)N(C4CCC(=O)NC4=O)C5=O)CC3)s2)o1 (stereo not drawn)	HH	cell growth or viability	CCK-8	10 nM		viability	105%
CCOC(=O)c1nn(-c2cccc(Cl)c2)/c(=N/N=C(\C)c2ccc(NC(=O)c3ccc(Cl)cc3)cc2)s1	HepG2	cell growth or viability	MTT	1.25 µM		viability	2.59%
CC(=NNC(=O)c1ccccc1Br)c1ccc(Nc2nnc(-c3ccc(Cl)cc3)c3ccccc23)cc1	HepG2	cell growth or viability	MTT	0.312 µM	24 h	viability	85.4%
CC(C)(C)c1cnc(CSc2cnc(NC(=O)C3CCN(CCCCCCCCSc4cccc5c4CN(C4CCC(=O)NC4=O)C5=O)CC3)s2)o1 (stereo not drawn)	HH	cell growth or viability	trypan blue		48 h	IC50	114 nM
O=C(Nc1ccc(Oc2nnc(-c3ccc(Cl)cc3)c3ccccc23)cc1)c1cccc([N+](=O)[O-])c1	HepG2	cell growth or viability	MTT	0.625 µM		cell death	32.3%
Cc1cc(C)n(C(C(=O)OC(C)C)n2nc(C)cc2C)n1	A-431	cell growth or viability	MTT		72 h	IC50	> 50000 nM
Nc1ncnc2c1c(/C=C/C(=O)N1CCC(CCO)CC1)nn2CC1CCCC1	OE33	cell growth or viability	resazurin		5 days	EC50	> 30 µM
C=CC(=O)NC1CCN(c2ncc3ncnc(Nc4ccc(Oc5ccc6c(c5)ncn6C)c(C)c4)c3n2)CC1	MKN-7	cell growth or viability				EC50	0.00659 µM
CC(=O)Nc1ccc(Oc2nnc(-c3ccc(Cl)cc3)c3ccccc23)cc1	HepG2	cell growth or viability	MTT	1.25 µM		cell death	92.9%
CCOC1CCN(C(=O)/C=C/c2nn(Cc3cccc(C)c3)c3nc(NC)ncc23)CC1	OE33	cell growth or viability	resazurin		5 days	EC50	2.28 µM
CCOC(=O)c1nn(-c2cccc(Cl)c2)/c(=N/N=C(\C)c2ccc(NC(=O)c3ccccc3)cc2)s1	HepG2	cell growth or viability	MTT	10 µM		viability	3%

SMILES	cell line	read-out	technique	concentration	time	endpoint	result
CC(C)(C)c1cnc(CSc2cnc(NC(=O)C3CCN(C(=O)COCCOCCSc4cccc5c4C(=O)N(C4CCC(=O)NC4=O)C5=O)CC3)s2)o1 (stereo not drawn)	HH	cell growth or viability	CCK-8	1 µM		viability	7.67%
CNc1ncc2c(/C=C/C(=O)N3CCCC3)nn(CC3CCCC3)c2n1	OE33	cell growth or viability	resazurin		5 days	EC50	> 30 µM
CC(C)(C)c1cnc(CSc2cnc(NC(=O)C3CCN(CCCCCSc4cccc5c4CN(C4CCC(=O)NC4=O)C5=O)CC3)s2)o1 (stereo not drawn)	HH	cell growth or viability	CCK-8	1 nM		viability	96.6%
CC(=NNC(=O)c1ccccc1O)c1ccc(Nc2nnc(-c3ccc(Cl)cc3)c3ccccc23)cc1	HepG2	cell growth or viability	MTT	5 µM		cell death	84.2%
CNc1ncc2c(/C=C/C(=O)N3CCOCC3)nn(CC3CCCC3)c2n1	OE33	cell growth or viability	resazurin		5 days	EC50	> 30 µM
CC(C)(C)c1cnc(CSc2cnc(NC(=O)C3CCN(CCCCCCCCSc4cccc5c4C(=O)N(C4CCC(=O)NC4=O)C5=O)CC3)s2)o1 (stereo not drawn)	HH	cell growth or viability	CCK-8	0.2 µM		viability	10.7%
CC1CCN(C(=O)/C=C/c2nn(CC3CCCC3)c3ncnc(N)c23)CC1	OE33	cell growth or viability	resazurin		5 days	EC50	> 30 µM
CC(=O)c1nn(-c2ccc(C)cc2)/c(=N/N=C(\C)c2ccc(NC(=O)c3ccccc3)cc2)s1	HepG2	cell growth or viability	MTT	0.312 µM		viability	5.09%
CC(C)(C)c1cnc(CSc2cnc(NC(=O)C3CCN(CCCCCCCSc4cccc5c4C(=O)N(C4CCC(=O)NC4=O)C5=O)CC3)s2)o1 (stereo not drawn)	HH	cell growth or viability	CCK-8	0.1 µM		viability	92.7%
C[C@H]1Oc2cc(cnc2N)-c2c(nn(C)c2C#N)CN(C)C(=O)c2ccc(F)cc21	A-431	cell growth or viability				IC50	> 10000 nM
O=C(Nc1ccc(Oc2nnc(-c3ccc(Cl)cc3)c3ccccc23)cc1)c1ccccc1	HepG2	cell growth or viability	MTT	78 nM		cell death	3.97%
CNc1ncc2c(/C=C/C(=O)N3CCC(OC)CC3)nn(CC(C)(C)C)c2n1	OE33	cell growth or viability	resazurin		5 days	EC50	> 30 µM
CC(=NNC(=S)Nc1ccccc1)c1ccc(Nc2nnc(-c3ccc(Cl)cc3)c3ccccc23)cc1	HepG2	cell growth or viability	MTT	5 µM		cell death	95.1%
O=C(Nc1ccccc1)Nc1ccc(C(F)(F)F)cc1	LAD2	degranulation				IC50	8310 nM
COC(=O)/C=C/c1nn(CC2CCCC2)c2ncnc(N)c12	OE33	cell growth or viability	resazurin		5 days	EC50	> 30 µM
O=C(Nc1ccccc1)Nc1ccc(Oc2nnc(-c3ccc(Cl)cc3)c3ccccc23)cc1	HepG2	cell growth or viability	MTT	0.312 µM		cell death	93%
